The entries come from a sample that favours hits as a whole.
PGC1a acetyl up = compounds raising PGC1a acetylation signal, primary screen, PGC1a modulator project, cell-based, U2OS, AlphaScreen, signal-increasing mode; overnight; activation, % at 15.6 µM; actives 0.21% (n = 350,000);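 active means every replicate reaching activation of at least 50%, whatever the mean replicate activation; inconclusive means replicates that disagree or another doubt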;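 further: hits raise the AlphaScreen acetylation signal above neutral controls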
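System: Flag-PGC1a/GCN5 U2OS cells | Quantity: 7000 cells/well | Times: Overnight compound treatment, 37 °C | Measured by: AlphaScreen proximity luminescence, anti-acetyl-lysine antibody | Dosing: One concentration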
Hep G6PC suppr = suppressors of forskolin-stimulated G6PC mRNA, dose response, PGC-1a acetylation activator project, cell-based, hepatocytes, RT-qPCR, cherry-picked samples; shares compounds with PGC1a acetyl up; primary mouse hepatocytes; G6PC suppression (normalized activity, % of positive control; higher = more suppression), % at 26 µM; 240 tested, under 10 active; AID 743463, 2014;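 active means dose curves showing G6PC suppression whose half-maximal dose is at most twice the top valid dose; inconclusive means flat curves with moderate negative activity, or unreliable fits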;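 further: G6PC expression relative to GAPDH housekeeping gene as delta delta Ct; 0% = median of neutral control wells and 100% = median of positive control wells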
PCK1 hep suppr = suppression of PCK1 mRNA in primary hepatocytes, dose response, PGC-1a acetylation activator project, cell-based, primary mouse hepatocytes, RT-qPCR, cherry-pick; 230 tested, under 10 active; shares compounds with PGC1a acetyl up; PCK1 expression decrease, unspecified at 26 µM; forskolin-stimulated;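 active means compounds lowering PCK1 expression whose fitted half-maximal concentration is at most twice the top tested dose; inconclusive means flat fit with moderate opposite-direction effect, or poor fit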;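 further: values are delta delta Ct of PCK1 relative to GAPDH; higher delta delta Ct means lower PCK1 expression so positive values indicate hits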
Hep PGC-1a down = suppression of PGC-1a mRNA in primary hepatocytes, dose response, PGC-1a acetylation activator project, cell-based, primary mouse hepatocytes, RT-qPCR, cherry-pick; max activity (PGC-1a expression decrease), %; 240 tested, under 10 active; PGC-1a mRNA qPCR, forskolin; top dose 26 µM; shares compounds with PGC1a acetyl up;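 active means compound lowering PGC-1a expression with fitted half-maximal concentration at most twice its top tested dose; inconclusive means flat curve with moderate opposite-direction effect, or poor fit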;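 further: 0% = neutral control wells median and 100% = positive control wells median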
An asterisk follows results filed as active; [ ] = another dose, or the depositor's remark.

Screening C[C@@H]1CN([C@@H](C)CO)C(=O)c2c(c3ccccc3n2C)-c2ccccc2CO[C@@H]1CN(C)C(=O)c1ccccc1 returned PGC1a acetyl up 76.3*, Hep G6PC suppr 22.3[23.5 µM], PCK1 hep suppr 44.2[23.5 µM] and Hep PGC-1a down 169.2.
For C/C(=N/NC(=O)CNC(=O)c1ccccn1)c1ccc([N+](=O)[O-])cc1 the results were PGC1a acetyl up -44.2.
`C[C@H]1CN([C@@H](C)CO)S(=O)(=O)c2ccc(C#CCN(C)C)cc2O[C@@H]1CN(C)Cc1ccc2c(c1)OCO2` gave PGC1a acetyl up inconclusive, Hep G6PC suppr 303.8, PCK1 hep suppr 132 and Hep PGC-1a down 45.3.
For C[C@@H]1CN([C@H](C)CO)C(=O)c2c(c3ccccc3n2C)-c2ccccc2CO[C@@H]1CN(C)C(=O)Nc1ccc2c(c1)OCO2 the results were PGC1a acetyl up inconclusive, Hep G6PC suppr 9.4, PCK1 hep suppr 78.3 and Hep PGC-1a down inconclusive.
For COc1ccc(-c2nc(C#N)c(NCc3ccco3)o2)cc1 the results were PGC1a acetyl up -51.8.
C[C@@H]1CN([C@H](C)CO)C(=O)c2c(c3ccccc3n2C)-c2ccccc2CO[C@@H]1CN(C)C(=O)c1ccc(F)cc1 was read as PGC1a acetyl up 78.2*, Hep G6PC suppr 61.4[23.5 µM], PCK1 hep suppr 95.4[23.5 µM] and Hep PGC-1a down 108.9.
NC1=C(Br)C(=O)c2ncccc2C1=O was read as PGC1a acetyl up -87.1.
Screening CC(C)(C)Cc1nnc(NS(=O)(=O)c2ccc(F)cc2)s1 returned PGC1a acetyl up -43.4.
For O=C(NCc1cccnc1)c1ccc(NC(=O)c2ccc(Br)cc2)cc1 the results were PGC1a acetyl up 84.2*, Hep G6PC suppr 368.4, PCK1 hep suppr 254 and Hep PGC-1a down 116.9.
Screening CCOC(=O)C1(Cc2ccccc2)CCN(Cc2cccc(OC)c2O)CC1 returned PGC1a acetyl up 83.7*, Hep G6PC suppr 20.1, PCK1 hep suppr 39.5 and Hep PGC-1a down inconclusive.
Screening Cc1ccc(NC2=C([N+](=O)[O-])CS(=O)(=O)C2)cc1 returned PGC1a acetyl up 217.5*.
Screening O=C(CN1CCC(N2CCCCC2)CC1)N1CCCc2ccccc21 returned PGC1a acetyl up 81.5*.
Screening O=C(Cn1nc(C(=O)O)c2ccccc2c1=O)Nc1cccc(Br)c1 returned PGC1a acetyl up -52.2.
CC1CCN(C(=O)COC(=O)c2ccc(Br)o2)CC1 was read as PGC1a acetyl up -50.4.
For COc1ccc(-c2cc(-c3ccccc3O)[nH]n2)cc1OC the results were PGC1a acetyl up 94.8*, Hep G6PC suppr 16.9, PCK1 hep suppr 55.1 and Hep PGC-1a down 31.3.
Screening Cn1ncc(Cl)c1C(=O)Nc1sc2c(c1C(N)=O)CCC2 returned PGC1a acetyl up 58.7*, Hep G6PC suppr 16.3, PCK1 hep suppr -10.3 and Hep PGC-1a down 39.5.
`O=C(CN1CCOCC1)N[C@H]1CC[C@H](CCNC(=O)Nc2cc(F)ccc2F)O[C@H]1CO` gave PGC1a acetyl up -52.9.
Nc1cc2nsnc2cc1Br was read as PGC1a acetyl up -60.5.
`CC(C)(C)c1ccc(C(=O)c2c[nH]c(C(=O)NCc3cccnc3)c2)cc1` gave PGC1a acetyl up 257.1*, Hep G6PC suppr -28.4 and Hep PGC-1a down inconclusive.
`COc1ccccc1Nc1nc(NCCC(C)C)nc(N)c1[N+](=O)[O-]` gave PGC1a acetyl up -46.6.
For COCCSc1ccccc1C(=O)Nc1cc(C)on1 the results were PGC1a acetyl up -50.7.
Screening COc1ccc(OC)c(NC(=O)CSc2nnc(-c3cccnc3)s2)c1 returned PGC1a acetyl up 85.4*, Hep G6PC suppr -9.0, PCK1 hep suppr -11.4 and Hep PGC-1a down 54.8.
Screening Cc1c(Cl)cccc1NS(=O)(=O)c1ccc2c(c1)C1C=CCC1C(c1ccc(C(=O)O)cc1)N2 (configuration not stated) returned PGC1a acetyl up -107.4.
Screening C[C@H](CO)N1C[C@H](C)[C@@H](CN(C)C(=O)c2ccccn2)Oc2ncc(-c3cccc(C#N)c3)cc2C1=O returned PGC1a acetyl up -57.5.
For O=[N+]([O-])c1cc(F)c2cccnc2c1O the results were PGC1a acetyl up -42.5.
Screening O=C(CC1S/C(=N/N=C/c2c[nH]c3ccccc23)NC1=O)Nc1ccccc1 (configuration not stated) returned PGC1a acetyl up -42.2.
`C[C@@H]1CN([C@@H](C)CO)C(=O)c2c(c3ccccc3n2C)-c2ccccc2CO[C@@H]1CN(C)C(=O)Nc1ccccc1C(F)(F)F` gave PGC1a acetyl up 74.3*, Hep G6PC suppr 4.9, PCK1 hep suppr 39.3 and Hep PGC-1a down 86.2.
`N#Cc1ccsc1NC(=O)CSc1nnc(NC2CC2)s1` gave PGC1a acetyl up -41.4.
Screening Cc1c(CNCCc2ccc(Cl)cc2)c(C(=O)O)c(C)n1-c1ccccc1 returned PGC1a acetyl up -40.7.
Cc1sc(NC(=O)c2cccs2)nc1-c1ccccc1 was read as PGC1a acetyl up 79.9*, PCK1 hep suppr 3.45 and Hep PGC-1a down 22.1.
`CC(=O)Nc1sc2c(c1-c1nc3ccccc3s1)CN(C(C)C)CC2` gave PGC1a acetyl up -51.9.
`CN(NC(=O)c1ccccc1)C1=NS(=O)(=O)c2ccccc21` gave PGC1a acetyl up -40.1.
For Cc1cc(C)c(C(=O)/C=C/c2ccc(C(C)C)cc2)c(=O)[nH]1 the results were PGC1a acetyl up -64.4.
Screening O=C(O)C1CCCN1S(=O)(=O)c1cc(Cl)ccc1Cl (configuration not stated) returned PGC1a acetyl up -42.5.
Screening Cc1noc(C)c1S(=O)(=O)Nc1ccc2c(c1)C(=O)N([C@@H](C)CO)C[C@@H](C)[C@@H](CN(C)Cc1ccc3c(c1)OCO3)OCCCC[C@@H](C)O2 returned PGC1a acetyl up -41.1, Hep G6PC suppr 444.3, PCK1 hep suppr 230 and Hep PGC-1a down inconclusive.
Screening NC(Cc1ccccc1)c1csc(NC(=O)Nc2ccccc2Oc2ccccc2)n1 (configuration not stated) returned PGC1a acetyl up 71.2*.
Screening Cc1nn2c(NCCCN3CCOCC3)c3c(nc2c1-c1ccccc1)CCC3 returned PGC1a acetyl up 66.9*, Hep G6PC suppr inactive, PCK1 hep suppr 426 and Hep PGC-1a down 52.6.
`COc1ccc(C(c2nnnn2C2CCCC2)N2CCC(C)CC2)c(OC)c1` (configuration not stated) gave PGC1a acetyl up 100.2*, Hep G6PC suppr 99.7, PCK1 hep suppr 137 and Hep PGC-1a down 133.9.
Screening Cc1ccc(S(=O)(=O)N2CCCCC2C(=O)O)cc1 (configuration not stated) returned PGC1a acetyl up -40.8.
COc1ccc(C2c3[nH]c4ccccc4c3C[C@H]3C(=O)N(c4ccccc4C(=O)N4CCC[C@@H]4C(=O)O)C(=O)N23)cc1 (some centres not stated) was read as PGC1a acetyl up -44.1.
